Reference: article PMC2900318 (Bioorganic & medicinal chemistry letters, 2009)
In brackets after ≈: the same amount, converted by molar mass.

Assays:
human sEH [1] = molecular target: T1, human sEH (Homo sapiens, UniProt P34913); assay: Inhibition of human sEH, kinetic fluorescent assay; format: biochemical; conditions: for Fold better inhibitory activity against sEH: salicylic acids vs benzoic acids 14 and 15, respectively
T1 sequence (P34913 1-555): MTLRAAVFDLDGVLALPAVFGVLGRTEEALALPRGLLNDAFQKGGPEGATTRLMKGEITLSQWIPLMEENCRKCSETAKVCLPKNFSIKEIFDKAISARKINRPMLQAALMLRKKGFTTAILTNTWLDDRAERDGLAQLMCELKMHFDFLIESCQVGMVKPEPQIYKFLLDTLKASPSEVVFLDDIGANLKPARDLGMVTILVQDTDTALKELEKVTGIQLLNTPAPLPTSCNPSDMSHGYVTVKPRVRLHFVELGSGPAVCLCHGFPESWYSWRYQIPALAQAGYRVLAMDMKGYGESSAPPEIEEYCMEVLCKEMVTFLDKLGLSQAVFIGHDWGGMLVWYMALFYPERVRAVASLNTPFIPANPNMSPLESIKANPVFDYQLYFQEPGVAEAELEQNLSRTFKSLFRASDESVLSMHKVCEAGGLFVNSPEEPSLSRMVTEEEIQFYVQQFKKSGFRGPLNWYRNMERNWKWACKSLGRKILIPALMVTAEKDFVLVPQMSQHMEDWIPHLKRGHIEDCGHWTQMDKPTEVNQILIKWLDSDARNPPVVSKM

human sEH [2] = molecular target: T1, human sEH; conditions: statement in words; cited from earlier work
Solubility in water = format: physicochemical
[3] = Octanol/buffer partition, experimental logP; format: physicochemical; conditions: for Concentration in buffer: 0.1 M sodium phosphate buffer (pH 7.4) vs buffer saturated 1-octanol; for Concentration in octanol: buffer saturated 1-octanol vs 0.1 M sodium phosphate buffer (pH 7.4)
[4] = Blood levels after oral administration to dog; format: in vivo; conditions: oral gavage 0.3 mg/kg in tri-olein rich oil
Outline: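 Dogs received the test compound as a single oral gavage dose of 0.3 mg/kg in tri-olein rich oil. Blood concentrations were followed over time to give concentration–time profiles.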

[5] = In vitro stability with human liver S9 incubation with or without NADPH; format: in vitro ADME; conditions: for Parent compound remaining after the reaction / Level of the corresponding acid metabolite: human hepatic S9, 60 min; for Parent compound remaining after the reaction: with or without NADPH; for Level of the corresponding acid metabolite: metabolites 15 and 27, respectively
Chemical stability = format: physicochemical; conditions: 40 mM NaOH; 22 °C
Outline: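 The test compound was incubated in alkaline solution (40 mM NaOH) at 22 °C. Hydrolysis was followed over time as conversion to the corresponding phenol.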

COX-1 = molecular target: T2, COX-1 (Ovis aries, UniProt P05979); assay: COX-1 fluorescent inhibitor screening assay kit; format: biochemical; conditions: at 10 μM
T2 sequence (P05979 25-600): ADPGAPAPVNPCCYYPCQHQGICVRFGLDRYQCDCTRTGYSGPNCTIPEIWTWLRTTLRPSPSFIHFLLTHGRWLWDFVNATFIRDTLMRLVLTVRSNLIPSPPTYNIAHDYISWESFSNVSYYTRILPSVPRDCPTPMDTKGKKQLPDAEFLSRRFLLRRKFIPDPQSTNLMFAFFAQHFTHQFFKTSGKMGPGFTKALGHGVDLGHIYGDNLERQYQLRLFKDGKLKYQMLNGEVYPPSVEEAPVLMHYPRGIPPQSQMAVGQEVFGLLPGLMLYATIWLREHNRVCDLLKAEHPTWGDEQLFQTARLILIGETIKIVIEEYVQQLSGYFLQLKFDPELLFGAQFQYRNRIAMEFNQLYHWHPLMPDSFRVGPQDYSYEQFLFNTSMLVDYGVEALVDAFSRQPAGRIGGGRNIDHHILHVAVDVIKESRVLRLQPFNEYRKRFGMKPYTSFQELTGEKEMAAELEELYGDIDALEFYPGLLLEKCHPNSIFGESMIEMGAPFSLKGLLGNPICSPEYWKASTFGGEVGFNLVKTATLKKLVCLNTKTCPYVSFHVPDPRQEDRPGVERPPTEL

COX-2 = molecular target: T3, COX-2 (Homo sapiens, UniProt P35354); assay: COX-2 fluorescent inhibitor screening assay kit; format: biochemical; conditions: at 10 μM
T3 sequence (P35354 18-604): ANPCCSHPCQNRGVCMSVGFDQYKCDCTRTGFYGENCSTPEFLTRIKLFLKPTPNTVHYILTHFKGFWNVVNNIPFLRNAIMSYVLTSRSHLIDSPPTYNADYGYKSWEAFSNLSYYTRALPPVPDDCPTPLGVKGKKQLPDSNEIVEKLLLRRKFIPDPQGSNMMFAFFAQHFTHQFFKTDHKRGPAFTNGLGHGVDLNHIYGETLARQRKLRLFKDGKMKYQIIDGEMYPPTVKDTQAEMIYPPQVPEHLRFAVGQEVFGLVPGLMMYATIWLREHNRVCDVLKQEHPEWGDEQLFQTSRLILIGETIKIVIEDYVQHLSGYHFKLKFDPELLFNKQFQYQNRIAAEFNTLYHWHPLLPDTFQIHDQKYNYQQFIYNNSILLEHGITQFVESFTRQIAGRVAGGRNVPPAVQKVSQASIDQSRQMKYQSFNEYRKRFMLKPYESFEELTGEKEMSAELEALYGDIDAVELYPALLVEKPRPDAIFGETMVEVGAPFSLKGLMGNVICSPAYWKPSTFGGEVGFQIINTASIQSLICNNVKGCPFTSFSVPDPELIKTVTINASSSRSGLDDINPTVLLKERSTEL

O=C(Nc1ccccc1O)NC12CC3CC(CC(C3)C1)C2 [Compound 2]
Fold reduction of inhibitory potency against human sEH (human sEH [1]; ortho hydroxy vs non-functionalized compound 1 / meta, para isomers): roughly 10 fold

O=C(NC12CC3CC(CC(C3)C1)C2)NC12CC3CC(CC(C3)C1)C2 [N,N′-bisadamantyl urea]
Inhibition towards sEH (human sEH [2]): strong inhibition

O=C(Nc1ccc(C(=O)O)c(O)c1)NC12CC3CC(CC(C3)C1)C2 [Compound 27]
Fold better inhibitory activity against sEH (human sEH [1]): 20 fold | Fold more soluble in water (Solubility in water; compared to 17 (so in the source)): 20 fold | Concentration in buffer [3]: 39 µM | Concentration in octanol [3]: 1641 µM | Blood concentration [4]: no 27 was detected

COC(=O)c1cc(NC(=O)NC23CC4CC(CC(C4)C2)C3)ccc1O [Compound 26]
Fold increase in metabolic stability ([5]; human liver S9, compared to 12): 10 fold

COC(=O)c1ccc(NC(=O)NC23CC4CC(CC(C4)C2)C3)cc1 [Compound 13]
Parent compound remaining after the reaction [5]: ≥ 90% | Level of the corresponding acid metabolite [5]: below the limit of detection | Concentration in buffer [3]: <0.3 µM | Concentration in octanol [3]: 2445 µM

CC(=O)Oc1ccc(NC(=O)NC23CC4CC(CC(C4)C2)C3)cc1 [Compound 10]
Hydrolysis to the corresponding phenol 4 ([5]; human hepatic S9, in an hour): hydrolyzed completely | Time to complete conversion to the corresponding phenol 4 (Chemical stability): less than 15 min

COC(=O)c1ccc(NC(=O)NC23CC4CC(CC(C4)C2)C3)cc1O [Compound 28]
IC50 (human sEH [1]): ~3 nM | Parent compound remaining after the reaction [5]: ≥ 90% | Level of the corresponding acid metabolite [5]: below the limit of detection | Concentration in buffer [3]: <0.3 µM | Concentration in octanol [3]: 3886 µM | Blood concentration [4]: higher than that of the classical sEH inhibitor AUDA | Inhibition of COX-1 (COX-1): not able to show any inhibition | Inhibition of COX-2 (COX-2): not able to show any inhibition

O=C(Nc1ccc(OC(=O)c2ccccc2)cc1)NC12CC3CC(CC(C3)C1)C2 [Compound 11]
Parent compound remaining after the reaction [5]: 30% | Time to complete conversion to the corresponding phenol 4 (Chemical stability): less than 15 min

O=C(Nc1ccc(O)c(C(=O)O)c1)NC12CC3CC(CC(C3)C1)C2 [Compound 25]
Fold better inhibitory activity against sEH (human sEH [1]): 3 fold

O=C(Nc1ccc(C(=O)O)cc1)NC12CC3CC(CC(C3)C1)C2 [Compound 15]
Fold less active towards sEH (human sEH [1]; vs un-substituted phenyl 1 or the corresponding ester 13): 83 fold

O=C(Nc1cccc(C(=O)N2CCC(N3CCOCC3)CC2)c1)NC12CC3CC(CC(C3)C1)C2 [Compound 17]
solubility (Solubility in water; sodium phosphate buffer, pH 7.4): 10000 µg/mL (≈ 21.4 mM) | Concentration in octanol [3]: 2720 µM
